Screening results: PubChem BioAssay, several laboratories
This is one part of a sample in which hits are shown more often than they occur.
AP complement = orthogonal test for alternative complement pathway inhibitors; inhibition, % at 5 µM; 0.08% of 62,000 active; Human serum alternative complement pathway, LPS-coated ELISA, C3 deposition; tested in compound mixtures; AID 1235;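 active = inhibition above 30% in each of the two pooled mixtures holding the compound, so the lower value exceeds 30%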;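 also: 0% = serum in Mg-EGTA without compound and 100% = EDTA serum blank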
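Test system: human serum complement alternative pathway, C3 deposition onto LPS / Medium: Mg2+-EGTA GVB++ buffer containing human serum at 1:15 dilution / Probe or stimulus: Plate-bound LPS / Times: 1 h at 37 °C / Signal: ELISA with HRP anti-human C3 antibody, TMB substrate, absorbance 450 nm / Measure: percent inhibition / Repeats: two pool placements per compound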
WNV protease inh = inhibitors of West Nile virus NS2B-NS3 protease; WNV NS2B-NS3 protease, fluorogenic substrate Ex360/Em465; hits give low values; z-score (concentration not given with the values); 0.18% of 65,000 active; AID 577; in the data active = z-score below about -3
hDAT+cocaine = human DAT dopamine uptake with cocaine, either direction; LLC-PK1 hDAT cells, [14C]-dopamine uptake with cocaine IC80; actives deviate in either direction; B-score at 10 µM; AID 449768; Q01959; 1.3% of 110,000 active;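 active = Z score or B-score, a plate-position-corrected score, falls beyond the plate's 99.7% confidence bounds, in either direction; inactive = both scores lie inside the 99.7% bounds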;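 also: scored against the spread of the other compound wells on the same plate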
Target sequence (Q01959 whole entry, looked up): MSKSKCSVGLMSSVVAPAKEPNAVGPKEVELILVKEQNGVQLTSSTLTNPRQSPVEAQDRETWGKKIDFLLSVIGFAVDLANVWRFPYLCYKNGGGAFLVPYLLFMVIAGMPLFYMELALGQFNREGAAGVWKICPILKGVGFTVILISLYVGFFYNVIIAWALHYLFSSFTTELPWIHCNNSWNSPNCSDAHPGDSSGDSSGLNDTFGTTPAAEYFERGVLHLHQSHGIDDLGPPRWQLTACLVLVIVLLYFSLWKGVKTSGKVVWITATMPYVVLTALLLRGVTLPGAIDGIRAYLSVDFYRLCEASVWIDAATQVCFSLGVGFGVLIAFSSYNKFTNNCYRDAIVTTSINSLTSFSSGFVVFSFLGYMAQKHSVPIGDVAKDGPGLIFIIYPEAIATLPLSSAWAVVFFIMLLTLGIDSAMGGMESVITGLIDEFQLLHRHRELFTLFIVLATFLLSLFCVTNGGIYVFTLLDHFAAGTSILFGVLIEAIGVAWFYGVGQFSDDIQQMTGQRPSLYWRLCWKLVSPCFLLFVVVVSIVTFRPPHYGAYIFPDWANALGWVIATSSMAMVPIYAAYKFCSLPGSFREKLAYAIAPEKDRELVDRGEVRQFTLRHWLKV
D1 mod = allosteric modulators of human D1 dopamine receptor; HEK293 D1, CRE-luciferase, dopamine EC30 potentiation; actives deviate in either direction; 5.9% of 58,000 active; P21728; AID 641; B-score at 10 µM;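 active = luminescence count or its row- and column-corrected plate score outside the 99.7% band of the plate's sample wells, on either side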
D1 PAM confirm = D1 receptor (human) allosteric modulation, confirmed | HEK293 D1 CRE-luciferase, dopamine EC30 potentiation; hits give high values | 88% of 2,200 active | shares compounds with D1 mod | AID 642 | luminescence at 10 µM;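 active = luminescence in either of two replicates above the same-plate mean plus 3 SD of the low-dose dopamine control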
D1 ag no DA = activates D1 CRE-luciferase signal without dopamine present | HEK293 D1 CRE-luciferase, luminescence, no dopamine; hits give high values | 0.8% of 1,900 active | AID 646 | shares compounds with D1 mod | luminescence at 10 µM; in the data active = luminescence above about 3900
Isoprot counter = isoproterenol response counter-screen activity for D1 modulators; shares compounds with D1 mod; 63% of 2,200 active; HEK293 D1 CRE-luciferase, isoproterenol EC30 counter-screen; hits give high values; luminescence at 10 µM;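 active = luminescence in either replicate above plate mean of wells with a partly effective reference agonist dose plus 3 SD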;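 also: isoproterenol raises cAMP through native beta-adrenoceptor Gs so signal bypasses D1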
Active calls of the source: *; x = no result given.

SMILES	AP complement	WNV protease inh	hDAT+cocaine	D1 mod	D1 PAM confirm	D1 ag no DA	Isoprot counter
O=c1c2ccccc2n(Cc2ccc(F)cc2)c(=O)n1C1CCCC1	3	0.31	0.0066	4.9*	9856*	1664	3276*
O=C(O)c1ccc(CSc2nnc(COc3ccc(Cl)cc3Cl)o2)cc1	17	-1.3	0.0089	5.6*	10144*	x	3052*
CCOc1ccc(C2Oc3nc(SC)nnc3-c3ccccc3N2C(C)=O)cc1OC (stereo unspecified)	22	0.16	0.4	8.4*	11344*	1628	2996
COc1ccc(C2=CC(=O)OC3(CCCC3)O2)cc1	x	x	0.23	x	x	x	x
COc1ccc2nc(N3CCC(C)CC3)c(C#N)cc2c1	11	-0.43	0.03	0.9	x	x	x
COc1ccccc1CNC(=O)N[C@@H](Cc1ccccc1)C(=O)O	-3	-0.01	1.4	-0.78	x	x	x
COc1ccc(-c2csc3nc(C)n(-n4cccc4)c(=O)c23)cc1OC	-1	0.99	0.84	4.9*	6784*	1784	2632
Cc1nnc(NC(=O)c2cccc(Br)c2)s1	x	x	0.27	x	x	x	x
COc1cc(OC)c(-c2nn3c(C4CCCCC4)nnc3s2)cc1OC	1	-0.74	1.8	5.2*	10724*	1788	6364*
O=C(Oc1ccc2ccc(=O)oc2c1)N1CCOCC1	24	0.74	x	3.1*	5096	1644	2872
CCN=C1SC(CC(=O)Nc2ccccc2OCC)C(=O)N1CC (stereo unspecified)	-3	-1.1	1.6	2.7*	9772*	1564	3300
COc1ccc(S(=O)(=O)N2CCC(C(=O)N3CCCCC3)CC2)cc1OC	13	2	0.87	7.6*	12168*	1644	3204*
CCn1c(=O)c(C(=O)Nc2cccnc2)c(O)c2ccccc21	5	0.31	x	0.84	x	x	x
Cc1ccc(-c2nnc3n2N=C(c2ccccc2)CS3)cc1	15	-2.1	-0.18	8.3*	21908*	1732	5776*
CCOC(=O)c1nn(-c2ccccc2C)c(=O)c(C#N)c1C	11	-0.08	-0.2	3.1*	9504*	x	3032
Cc1ccc(-c2cc(-c3ccc(C)o3)nc(N)c2C#N)cc1	10	-0.49	0.43	7.3*	8668*	1764	2628
Cc1cc(Nc2nc3c(c(=O)n(C)c(=O)n3C)n2C)n(-c2ccccc2)n1	6	-0.47	x	-0.26	x	x	x
Clc1ccc(Nc2nc3ccccc3n3nnnc23)cc1	x	x	-0.051	x	x	x	x
COc1cccc(NC(=O)N(CCCN2CCOCC2)C(C)c2cc3ccccc3o2)c1 (stereo unspecified)	x	x	-1.4	x	x	x	x
COc1cc2c(cc1OC)CN(S(C)(=O)=O)CC2	11	0.5	0.75	1.3	x	x	x
CCN(CC)C(C)C(=O)NCC1(c2ccccc2)CCOCC1 (stereo unspecified)	x	x	-0.44	x	x	x	x
O=C(CCSCCc1ccccn1)Nc1ccc(Br)cn1	x	x	-0.29	x	x	x	x
O=C(Nc1ccccc1)c1ccc(N2CCN(c3ccccn3)CC2)c(S(=O)(=O)N2CCOCC2)c1	x	x	-0.12	x	x	x	x
COc1ccc2cc3c(N)nn(C(=O)Cc4ccccc4OC)c3nc2c1	6	0.17	0.87	2.6*	8828*	1504	3504
COc1ccc(C2CC(c3cccc(C)c3)n3ncnc3N2)cc1 (stereo unspecified)	-19	-4.1*	1.1	-0.035	x	x	x
SMILES	AP complement	WNV protease inh	hDAT+cocaine	D1 mod	D1 PAM confirm	D1 ag no DA	Isoprot counter
CCOC(=O)c1c(NC(=O)CN(CC)CC)sc2c1CCN(C(=O)OCC)C2	11	-0.85	0.56	6.1*	8852*	1716	3320*
Cc1nn(C)cc1CNC(=O)c1cnn2c1NC(c1ccc(Br)cc1)CC2C(F)(F)F (stereo unspecified)	0	0.04	-0.38	0.0055	x	x	x
CCSc1nc2c(c(=O)[nH]c(=O)n2C)n1Cc1ccc(Cl)cc1	14	-0.09	0.032	5.5*	15452*	1584	4916*
CCCC(=O)Nc1ccc(Cl)c(NC(=O)c2cccnc2Cl)c1	x	x	0.0074	x	x	x	x
CCCCOc1ccccc1NC(=O)CC1SC(=NCC)N(CC)C1=O (stereo unspecified)	3	-0.87	0.0055	x	x	x	x
CC(C)(C)c1ccc(C(=O)OCCNC(=O)c2c(Cl)nc3ccccn23)cc1	x	x	0.18	x	x	x	x
O=C(CCn1c(=O)c2ccccc2n(CC(=O)NC2CCCC2)c1=O)NCCc1ccc(Cl)cc1	x	x	0.25	x	x	x	x
COc1ccc(C(=O)NCc2cn3c(C)csc3n2)cc1OC	x	0.67	0.032	8.3*	15440*	1644	4060*
O=C(O)CCC(=O)N1CCN(c2cccc(Cl)c2)CC1	-5	-0.9	-1.5	-1.2	x	x	x
CC(=O)Nc1ccc(S(=O)(=O)NC(C(=O)O)C2=CCC=CC2)cc1 (stereo unspecified)	16	-0.07	-0.98	0.61	x	x	x
CCN(CCCNC(=O)CN(C)S(=O)(=O)c1cccc2nsnc12)c1cccc(C)c1	9	-1.4	0.95	3.5*	13504*	1728	3116
COC(=O)c1c(NC(=O)c2ccco2)sc(C(=O)N2CCCC2)c1C	-31	0.43	1.3	6.9*	12140*	x	3380*
Cc1ccc(C)n1-n1cnc2scc(-c3cccs3)c2c1=O	17	-0.96	1	17*	24272*	1704	5520*
CCOC(=O)c1cnc(-n2nc(C)cc2C)nc1Nc1ccc(N(C)C)cc1	-11	0.3	-0.13	12*	12468*	1584	3496*
COC(=O)C(C)Sc1nc2c(c(=O)n(C)c(=O)n2C)n1CCC(C)C (stereo unspecified)	x	0.28	x	x	x	x	x
CCCn1c(SCC(=O)c2cc(C)c(C)cc2C)n[nH]c1=O	x	x	0.8	x	x	x	x
COc1ccccc1Cn1nnc2c(=O)[nH]c(C3CCN(C(=O)c4ccccc4Cl)CC3)nc21	22	-0.6	0.89	2.6	x	x	x
CC1(C)Cc2c(C#N)c(SCCC#N)nc(N3CCOCC3)c2CS1	13	-0.04	1.6	5.5*	12904*	1588	4280*
CCOC(=O)c1oc2ccccc2c1NC(=O)c1cccc(OC)c1	0	-0.35	0.16	0.51	x	x	x
CCOc1ccc(S(=O)(=O)Nc2cc(OC)ccc2OC)cc1	9	-0.53	-1.9	4.5*	11952*	1748	3600*
C=C(C)CSc1nc2c(c(=O)[nH]c(=O)n2C)n1CCC(C)C	20	0.75	0.31	11*	22496*	1732	7888*
CC(=O)c1nn(-c2cccc(Cl)c2)cc1C(=O)c1ccco1	7	-0.57	-0.15	4.3*	12508*	1716	3036
c1ccc(OCc2nnc3sc(-c4cccs4)nn23)cc1	29	0.34	0.38	6.4*	15144*	1772	3640*
COC(=O)C(O)(CC(=O)Nc1cccc(SC)c1)C(F)(F)F (stereo unspecified)	0	0.57	-0.07	0.66	x	x	x
